In ChEMBL document CHEMBL1156614, “Discovery of imidazole vinyl pyrimidines as a novel class of kinase inhibitors which inhibit Tie-2 and are orally bioavailable” (Bioorg Med Chem Lett, 2008):

How the values were obtained:
Angiopoietin-1 receptor [1] = biological target: T1, Angiopoietin-1 receptor (Homo sapiens, UniProt Q02763); experiment: Inhibition of recombinant Tie2 expressed in baculovirus-Sf21 system
Procedure, shortened: (§1)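 Kinase-domain fragments expressed in baculovirus/Sf21 cells. Crude lysates (ice-cold Triton lysis with protease inhibitors, cleared) were diluted 1:200 for Tie-2, 1:400 for KDR and 1:1000 for Flt-1. Reactions ran on synthetic peptide-coated plates in 100 mM Hepes pH 7.4 with 5 µM ATP, 10 mM MnCl2, 0.1 mM vanadate, 0.2 mM DTT and 2.5% final DMSO, at room temperature for 60 min (Tie-2) or 20 min (KDR, Flt-1).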

[2] = biological target: Vascular endothelial growth factor receptor 1 (Homo sapiens, UniProt P17948); experiment: Inhibition of recombinant Flt1 expressed in baculovirus-Sf21 system; procedure, shortened: as §1
Sequence of Vascular endothelial growth factor receptor 1 (P17948 whole entry): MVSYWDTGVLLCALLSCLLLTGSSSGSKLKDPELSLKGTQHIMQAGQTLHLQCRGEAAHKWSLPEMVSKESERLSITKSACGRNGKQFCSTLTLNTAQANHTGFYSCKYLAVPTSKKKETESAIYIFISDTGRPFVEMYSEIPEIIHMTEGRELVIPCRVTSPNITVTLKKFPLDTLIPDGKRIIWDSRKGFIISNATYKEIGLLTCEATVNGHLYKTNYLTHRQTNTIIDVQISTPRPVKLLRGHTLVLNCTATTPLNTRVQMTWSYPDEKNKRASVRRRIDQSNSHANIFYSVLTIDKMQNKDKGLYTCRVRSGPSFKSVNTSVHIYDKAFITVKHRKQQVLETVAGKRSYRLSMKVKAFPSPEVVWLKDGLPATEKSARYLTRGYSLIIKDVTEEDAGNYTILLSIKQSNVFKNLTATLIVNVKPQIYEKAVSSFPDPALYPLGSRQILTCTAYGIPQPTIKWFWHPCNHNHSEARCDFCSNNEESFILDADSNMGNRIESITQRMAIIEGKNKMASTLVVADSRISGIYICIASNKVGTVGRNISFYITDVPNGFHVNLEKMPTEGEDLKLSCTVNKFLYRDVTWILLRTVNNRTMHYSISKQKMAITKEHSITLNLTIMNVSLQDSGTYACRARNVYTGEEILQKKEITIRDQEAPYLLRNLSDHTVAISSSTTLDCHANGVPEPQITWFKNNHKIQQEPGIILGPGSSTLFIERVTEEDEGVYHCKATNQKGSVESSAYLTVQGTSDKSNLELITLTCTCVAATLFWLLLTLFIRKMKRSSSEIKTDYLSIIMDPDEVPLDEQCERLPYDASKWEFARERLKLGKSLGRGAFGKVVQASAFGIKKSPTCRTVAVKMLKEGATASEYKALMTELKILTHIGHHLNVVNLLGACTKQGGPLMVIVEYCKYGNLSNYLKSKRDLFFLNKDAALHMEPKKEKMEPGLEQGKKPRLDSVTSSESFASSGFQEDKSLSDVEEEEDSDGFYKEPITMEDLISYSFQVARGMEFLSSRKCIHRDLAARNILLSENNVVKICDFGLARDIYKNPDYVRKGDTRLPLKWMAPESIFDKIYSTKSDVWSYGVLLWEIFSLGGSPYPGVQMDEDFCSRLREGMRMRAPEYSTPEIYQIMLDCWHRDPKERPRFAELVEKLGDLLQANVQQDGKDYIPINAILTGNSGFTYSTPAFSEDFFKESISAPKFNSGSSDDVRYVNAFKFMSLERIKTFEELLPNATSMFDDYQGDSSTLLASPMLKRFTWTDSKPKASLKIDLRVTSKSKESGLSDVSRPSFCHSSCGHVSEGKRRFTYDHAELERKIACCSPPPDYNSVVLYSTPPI

[3] = biological target: Vascular endothelial growth factor receptor 2 (Homo sapiens, UniProt P35968); experiment: Inhibition of recombinant KDR expressed in baculovirus-Sf21 system; procedure, shortened: as §1
Sequence of Vascular endothelial growth factor receptor 2 (P35968 whole entry): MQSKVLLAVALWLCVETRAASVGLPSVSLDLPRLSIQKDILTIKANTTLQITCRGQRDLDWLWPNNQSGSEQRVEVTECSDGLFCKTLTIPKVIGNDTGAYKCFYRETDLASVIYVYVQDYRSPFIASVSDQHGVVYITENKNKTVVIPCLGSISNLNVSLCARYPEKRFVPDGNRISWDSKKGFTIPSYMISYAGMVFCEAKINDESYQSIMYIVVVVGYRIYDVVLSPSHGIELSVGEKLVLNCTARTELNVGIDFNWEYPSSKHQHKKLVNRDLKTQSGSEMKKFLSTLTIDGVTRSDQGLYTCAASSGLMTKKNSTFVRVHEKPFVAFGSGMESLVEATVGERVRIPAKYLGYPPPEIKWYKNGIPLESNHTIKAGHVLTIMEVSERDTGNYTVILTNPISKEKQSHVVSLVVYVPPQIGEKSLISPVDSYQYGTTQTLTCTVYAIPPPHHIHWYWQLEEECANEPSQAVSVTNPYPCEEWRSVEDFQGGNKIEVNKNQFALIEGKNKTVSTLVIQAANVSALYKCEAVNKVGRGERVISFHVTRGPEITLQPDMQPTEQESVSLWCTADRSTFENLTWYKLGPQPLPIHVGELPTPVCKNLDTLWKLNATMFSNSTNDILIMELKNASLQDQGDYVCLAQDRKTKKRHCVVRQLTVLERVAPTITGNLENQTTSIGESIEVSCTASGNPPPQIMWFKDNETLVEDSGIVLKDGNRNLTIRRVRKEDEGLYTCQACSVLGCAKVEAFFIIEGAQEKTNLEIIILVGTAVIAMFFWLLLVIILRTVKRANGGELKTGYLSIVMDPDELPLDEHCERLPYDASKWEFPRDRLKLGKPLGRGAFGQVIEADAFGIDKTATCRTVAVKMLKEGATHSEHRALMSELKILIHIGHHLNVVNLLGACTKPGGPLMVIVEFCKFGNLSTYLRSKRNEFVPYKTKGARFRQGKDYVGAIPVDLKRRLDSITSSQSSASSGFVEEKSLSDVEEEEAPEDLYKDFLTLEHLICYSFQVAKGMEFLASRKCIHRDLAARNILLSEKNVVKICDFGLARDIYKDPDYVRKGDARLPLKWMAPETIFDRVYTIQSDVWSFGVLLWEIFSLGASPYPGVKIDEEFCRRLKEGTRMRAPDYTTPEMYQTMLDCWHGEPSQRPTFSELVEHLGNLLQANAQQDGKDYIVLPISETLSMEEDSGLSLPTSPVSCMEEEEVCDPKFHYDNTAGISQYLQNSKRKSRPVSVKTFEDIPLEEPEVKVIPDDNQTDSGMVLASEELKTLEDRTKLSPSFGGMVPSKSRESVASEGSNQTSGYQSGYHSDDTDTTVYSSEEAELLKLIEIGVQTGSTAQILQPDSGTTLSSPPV

[4] = Cmax in mouse at 1 mg/kg, po by cassette dosing assay; format: ADME, organism-based; design: dose 1 mg/kg, route oral; conditions: in vivo
Angiopoietin-1 receptor [5] = biological target: T1, Angiopoietin-1 receptor; experiment: Inhibition of human Tie2 autophosphorylation expressed in CHOK1 cells by ELISA; format: cell-based, CHO-K1
Procedure, shortened: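 CHO-K1 cells stably expressing human Tie-2 were seeded at 6×10^4 cells/well and grown 3 days in DMEM/G418/10% FCS. Compound was added in DMEM with 1% FCS for 45 min at 37 °C. Cells were lysed on ice, and lysate was captured on a human Tie-2 ELISA plate (2 h, room temperature). Phospho-Tie-2 was detected with a rabbit antibody, then anti-rabbit HRP and colour reagent; read at OD450.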

HUVEC = experiment: Inhibition of growth factor-stimulated proliferation of HUVEC; format: functional, cell-based; conditions: Homo sapiens
[6] = Cmax in mouse at 2 mg/kg by cassette dosing assay; format: ADME, organism-based; design: dose 2 mg/kg; conditions: in vivo
[7] = Fraction unbound ligand in rat; format: ADME
[8] = Fraction unbound ligand in mouse; format: ADME, organism-based; conditions: in vivo
Mus musculus = experiment: AUC in mouse at 2 mg/kg by cassette dosing assay; format: ADME, organism-based, Plasma; design: dose 2 mg/kg; conditions: in vivo
[9] = Inhibition of p38

T1 sequence (Q02763 whole entry, the tested form may be a part): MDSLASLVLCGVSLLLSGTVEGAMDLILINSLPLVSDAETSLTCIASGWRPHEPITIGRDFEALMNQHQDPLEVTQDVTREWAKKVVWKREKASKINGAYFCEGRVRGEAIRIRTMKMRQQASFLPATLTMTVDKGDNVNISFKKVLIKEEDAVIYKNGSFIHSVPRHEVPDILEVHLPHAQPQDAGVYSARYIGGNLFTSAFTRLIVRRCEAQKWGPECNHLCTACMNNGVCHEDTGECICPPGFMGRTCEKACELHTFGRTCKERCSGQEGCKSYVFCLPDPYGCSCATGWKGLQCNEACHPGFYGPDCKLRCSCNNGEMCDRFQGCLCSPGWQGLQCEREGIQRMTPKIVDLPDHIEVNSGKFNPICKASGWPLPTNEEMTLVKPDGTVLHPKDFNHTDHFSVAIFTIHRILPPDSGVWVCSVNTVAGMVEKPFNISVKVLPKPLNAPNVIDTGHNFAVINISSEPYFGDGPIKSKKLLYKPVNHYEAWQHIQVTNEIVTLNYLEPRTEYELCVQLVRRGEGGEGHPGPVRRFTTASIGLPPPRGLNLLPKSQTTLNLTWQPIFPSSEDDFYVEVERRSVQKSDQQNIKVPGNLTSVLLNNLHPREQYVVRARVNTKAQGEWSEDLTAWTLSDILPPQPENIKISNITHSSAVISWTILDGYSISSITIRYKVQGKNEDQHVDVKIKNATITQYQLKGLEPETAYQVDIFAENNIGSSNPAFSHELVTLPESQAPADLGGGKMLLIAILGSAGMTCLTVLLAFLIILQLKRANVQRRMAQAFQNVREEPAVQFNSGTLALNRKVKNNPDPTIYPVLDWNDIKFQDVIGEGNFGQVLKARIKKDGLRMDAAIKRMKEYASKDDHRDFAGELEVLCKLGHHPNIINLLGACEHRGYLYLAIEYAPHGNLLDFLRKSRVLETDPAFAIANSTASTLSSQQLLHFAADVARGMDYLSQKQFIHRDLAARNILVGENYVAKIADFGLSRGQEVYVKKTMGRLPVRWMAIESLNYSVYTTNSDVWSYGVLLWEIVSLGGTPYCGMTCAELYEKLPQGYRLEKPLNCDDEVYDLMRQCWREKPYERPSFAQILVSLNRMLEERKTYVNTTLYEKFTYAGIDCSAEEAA

Compound	IC50 (Angiopoietin-1 receptor [1]) [µM]	IC50 [2] [µM]	IC50 [3] [µM]	also measured
Nc1nccc(/C=C/c2c(-c3ccc(F)cc3)nc3sccn23)n1	13	–	–	–
Cn1cnc(/C=C/c2ccnc(N)n2)c1-c1ccccc1	> 100	> 100	7.8	–
Nc1nccc(/C=C/c2[nH]ncc2-c2ccccc2)n1	64	> 100	> 100	–
Nc1nccc(/C=C/c2c(-c3ccccc3)ncn2Cc2ccccc2)n1	2.8	31	7	–
Cn1cnc(-c2ccccc2)c1CNc1ccnc(N)n1	> 100	> 100	> 100	–
Clc1nccc(/C=C/c2c(-c3ccccc3)nc3sccn23)n1	55	66	> 100	–
Nc1nccc(/C=C/c2c(-c3ccccc3)nc3sccn23)n1	6	30	7	Cmax [4]: 290 nM
Cn1cnc(-c2ccccc2)c1C(=O)Nc1ccnc(N)n1	> 100	> 100	> 100	–
Cc1nc2sccn2c1/C=C/c1ccnc(N)n1	> 100	> 100	70	–
C(=C\c1c(-c2ccccc2)nc2sccn12)/c1ccnc(Nc2ccccc2)n1	68	> 100	> 100	–
Cn1cnc(-c2ccccc2)c1/C=C/c1ccnc(N)n1	3.8	34	3.2	IC50 (Angiopoietin-1 receptor [5]): 0.34 µM; IC50 (HUVEC): > 10 µM; Cmax [6]: 460 nM; fraction unbound [7]: 0.099; fraction unbound [8]: 0.125; AUC (Mus musculus): 0.58 µM·h; IC50 [9]: 12 µM
Nc1nccc(/C=C/c2[nH]cnc2-c2ccccc2)n1	8.4	68	9.8	IC50 (Angiopoietin-1 receptor [5]): 0.37 µM
Cn1cnc(-c2ccccc2)c1NC(=O)c1ccnc(N)n1	> 100	> 100	> 100	–
Nc1nccc(/C=C/c2c(-c3ccccc3)nc3n2CCS3)n1	2.9	23	3.2	–
Nc1nccc(/C=C/c2c(Cl)nc3sccn23)n1	> 100	> 100	31	–
CC(Nc1nccc(/C=C/c2c(-c3ccccc3)nc3sccn23)n1)c1ccccc1 (centres undefined)	> 100	> 100	> 100	–

Compound	IC50 (Angiopoietin-1 receptor [1]) [µM]	IC50 [2] [µM]	IC50 [3] [µM]	also measured
Cn1cnc(-c2ccccc2)c1C1CC1c1ccnc(N)n1 (centres undefined)	> 100	> 100	> 100	–
Cn1c(-c2ccccc2)c(/C=C/c2ccnc(N)n2)c2ccccc21	83	–	–	–
CC(C)(C)C(=O)Nc1nccc(/C=C/c2c(-c3ccccc3)nc3sccn23)n1	41	96	13	–
CNc1nccc(/C=C/c2c(-c3ccccc3)nc3sccn23)n1	14	84	17	–
Cn1cnc(-c2ccccc2)c1C#Cc1ccnc(N)n1	6.4	36	2.9	–
Nc1ccnc(/C=C/c2c(-c3ccccc3)nc3sccn23)n1	> 100	> 100	> 100	–
Nc1nccc(/C=C/c2ccsc2-c2ccccc2)n1	> 100	> 100	> 100	–
CC(=O)Nc1nccc(/C=C/c2c(-c3ccccc3)nc3sccn23)n1	11	100	4.5	–
Nc1nccc(/C=C/c2c(-c3ccccc3)ncn2CC(=O)O)n1	68	–	–	–
Cn1cnc(-c2ccccc2)c1Nc1ccnc(N)n1	> 100	> 100	> 100	–
Cn1cnc(-c2ccccc2)c1NCCc1ccnc(N)n1	> 100	> 100	> 100	–
Nc1cc(/C=C/c2c(-c3ccccc3)nc3sccn23)ncn1	5.2	> 100	35	–
C(=C\c1c(-c2ccccc2)nc2sccn12)/c1ccncn1	27	> 100	77	–
Nc1nccc(/C=C/c2c(-c3ccccc3)ncn2CCN2CCCC2)n1	21	> 100	32	–
Nc1nccc(/C=C/c2c(-c3ccccc3)nc3ccccn23)n1	5.6	79	13	–
Nc1nccc(/C=C/c2sccc2-c2ccccc2)n1	> 100	> 100	> 100	–
